The sample as a whole holds a higher share of hits than the screen did.
HUVEC prolif 384: blocks proliferation of human endothelial cells. HUVEC proliferation, CellTiter-Glo luminescence, 72 h; active compounds read low. viability, % at 10 µM (by protocol). actives 1.1% (n = 86,000). AID 648;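 active = viability at or below 30%; inactive = viability above 30%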
bCat KO growth: beta-catenin-lacking colon tumor cell growth suppression | AID 818 | HCT116 beta-catenin knockout viability, CellTiter-Glo, 60 h; active compounds read low | viability, % at 10 µM | actives 1.5% (n = 140,000);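 active = viability at or under a set limit, the compound median less 4 SD, cut at about 6% in these data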
PTEN del growth: suppresses growth of cells with PTEN deletion; HCT116 PTEN-null viability, CellTiter-Glo, 60 h; active compounds read low; viability, % at 10 µM; actives 1.2% (n = 140,000); AID 827;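 active = viability at or below a set limit, 4 SD under the median of all tested compounds, cut at about 3.7% in these data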;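 note: PTEN knockout HCT116 line with beta catenin targeted HCT116 as companion control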
Lung fibro prol: blocks proliferation of human lung fibroblasts. LL 47 human lung fibroblast viability, ATP luminescence; active compounds read low. viability, % at 10 µM. actives 1.1% (n = 85,000). AID 719;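 active = viability at or below 50% in the single dose screen; inactive = viability above 50%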;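 note: compound exposure lasted 72 h before the ATP readout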
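Test system: LL 47 human lung fibroblasts / Quantity: 1,150 cells in each well / Medium: IMEM growth medium with 15% fetal bovine serum / Incubation: 72 h compound exposure at 37 °C after overnight plating / Detection: CellTiter-Glo luminescence measuring cellular ATP / Read-out: % viability versus median cells-only luminescence / Benchmarks: cell-only wells, no compound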
H69AR inhibit: growth inhibitors of human H69AR lung tumor cells | H69AR lung tumor viability, ATP luminescence, 72 h; active compounds read low | viability, % at 10 µM | actives 6% (n = 85,000);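 active = viability at or below 40%; inactive = viability above 40%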;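 note: multidrug resistant small cell line overexpressing MRP-1 efflux transporter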
Hits are given with their value.

Results for O=C(COn1nnc2ccc(C(F)(F)F)cc21)Nc1c(Cl)cccc1Cl ?
bCat KO growth: inactive; PTEN del growth: inactive

How did O=C1c2ccccc2C(=O)N1SC1CCCCC1 do in these assays?
HUVEC prolif 384: inactive; bCat KO growth: inactive; PTEN del growth: inactive; Lung fibro prol: inactive; H69AR inhibit: 0.6

What do the screens show for `Cc1cccc(-c2cc3nc(C)cc(NCCCn4ccnc4)n3n2)c1`?
HUVEC prolif 384: inactive; bCat KO growth: inactive; PTEN del growth: inactive; Lung fibro prol: inactive; H69AR inhibit: inactive

How did Cc1ccnn1CC(=O)N/N=C/c1ccc2c(c1)OCO2 do in these assays?
bCat KO growth: inactive; PTEN del growth: inactive

How did Cc1ccc(S(=O)(=O)N2CCN(C(=O)COc3ccc(NC(=O)c4ccco4)cc3)CC2)cc1 do in these assays?
HUVEC prolif 384: inactive; bCat KO growth: inactive; PTEN del growth: inactive; Lung fibro prol: inactive; H69AR inhibit: 36.6

What do the screens show for `Nc1nonc1-c1nc2ccccc2n1Cc1ccccc1`?
HUVEC prolif 384: inactive; bCat KO growth: inactive; PTEN del growth: inactive; Lung fibro prol: inactive; H69AR inhibit: 17

Results for CCCCn1c(-c2nonc2N)nc2ccccc21 ?
HUVEC prolif 384: inactive; bCat KO growth: inactive; PTEN del growth: inactive; Lung fibro prol: inactive; H69AR inhibit: 30

Results for COc1ccc(C(=O)OCCN2CCOCC2)cc1OC ?
HUVEC prolif 384: inactive; bCat KO growth: inactive; PTEN del growth: inactive; Lung fibro prol: inactive; H69AR inhibit: inactive

Results for COc1cc(/C=N/NC(=O)c2[nH]nc3c2CCc2ccccc2-3)ccc1O ?
bCat KO growth: inactive; PTEN del growth: inactive

Results for CCOC(=O)C1=C(C)N=c2s/c(=C/c3ccccc3)c(=O)n2C1c1ccc(OC)c(OC)c1 (stereo not drawn) ?
bCat KO growth: inactive; PTEN del growth: inactive

What do the screens show for `CN1CCN(C(=O)CSc2ccc(C(F)(F)F)cc2[N+](=O)[O-])CC1`?
bCat KO growth: inactive; PTEN del growth: inactive

What do the screens show for `COC(=O)c1ccc2c(c1)C(C)(C)C(/C=C/c1ccccc1O)=[N+]2C`?
bCat KO growth: 2.4; PTEN del growth: 1.8

What do the screens show for `Cc1ccc(-c2[nH]ncc2/C=N/n2c(COc3ccccc3)nc3ccccc3c2=O)cc1`?
bCat KO growth: 1.6; PTEN del growth: 1.9

How did O=C(COC(=O)Cn1cnc2ccccc2c1=O)Nc1cc(Cl)ccc1[N+](=O)[O-] do in these assays?
bCat KO growth: inactive; PTEN del growth: inactive

How did OC(CNCCc1ccc(C(F)(F)F)cc1)COc1ccc2ccccc2c1 (stereo not drawn) do in these assays?
bCat KO growth: inactive; PTEN del growth: inactive

How did CC(C)(C)NC(=S)NCc1cccnc1 do in these assays?
bCat KO growth: inactive; PTEN del growth: inactive

Results for COc1ccc(-c2c(C)nn3c(N4CCC(C(=O)NCCN(C)C)CC4)cc(C)nc23)cc1OC ?
HUVEC prolif 384: inactive; bCat KO growth: inactive; PTEN del growth: inactive; Lung fibro prol: inactive; H69AR inhibit: 30

How did C=CCn1c(=NC(=O)c2ccccc2[N+](=O)[O-])sc2cc(S(C)(=O)=O)ccc21 do in these assays?
bCat KO growth: inactive; PTEN del growth: inactive

What do the screens show for `O=C(CSc1ncnc2c1cnn2Cc1ccccc1)Nc1ccc2c(c1)OCCO2`?
HUVEC prolif 384: inactive; bCat KO growth: inactive; PTEN del growth: inactive; Lung fibro prol: inactive; H69AR inhibit: 33.5

What do the screens show for `Cc1cccc(-[n+]2c(C)cc(C)c3c(=O)[nH]c(=O)[nH]c32)c1`?
bCat KO growth: inactive; PTEN del growth: inactive

What do the screens show for `Cc1cccc(C)c1NC(=O)COc1cccc(/C=N/NC(=O)C(=O)NCc2ccccc2)c1`?
bCat KO growth: inactive; PTEN del growth: inactive

How did CCC(Sc1nc2sc(C(=O)OC)c(C)c2c(=O)n1N)C(=O)N(CC)CC (stereo not drawn) do in these assays?
HUVEC prolif 384: inactive; bCat KO growth: inactive; PTEN del growth: inactive; Lung fibro prol: inactive; H69AR inhibit: 19

Results for CC(=O)Nc1cccc(NC(=O)Cc2nc(-c3ccccc3)sc2-c2ccc(C)cc2)c1 ?
bCat KO growth: inactive; PTEN del growth: 1.4

Results for CCOC(=O)c1c(NC(=O)c2cc(C(C)C)on2)sc(C(C)=O)c1C ?
HUVEC prolif 384: inactive; bCat KO growth: inactive; PTEN del growth: inactive; Lung fibro prol: inactive; H69AR inhibit: inactive

How did O=C(CSc1nc(-c2ccccc2)cs1)Nc1ccccc1[N+](=O)[O-] do in these assays?
bCat KO growth: inactive; PTEN del growth: inactive

What do the screens show for `COc1ccc(-c2cc(C(=O)Nc3cc(C)nn3-c3ccccc3)no2)cc1`?
HUVEC prolif 384: inactive; bCat KO growth: inactive; PTEN del growth: inactive; Lung fibro prol: inactive; H69AR inhibit: inactive

What do the screens show for `Nc1nc2ccc(O)cc2s1`?
HUVEC prolif 384: inactive; bCat KO growth: inactive; PTEN del growth: inactive; H69AR inhibit: 18

How did CCOc1ccc(NC(=O)CSC(N)=O)cc1 do in these assays?
HUVEC prolif 384: inactive; bCat KO growth: inactive; PTEN del growth: inactive; Lung fibro prol: inactive; H69AR inhibit: 15.1

Results for CCN1CCN(c2ccc(NC(=O)CCc3c(C)nc4c(-c5ccccc5)c(C)nn4c3C)cc2)CC1 ?
bCat KO growth: 0.9; PTEN del growth: 1.9

Results for C=CCNC(=O)/C(C#N)=C\c1cc(Cl)c(OCC)c(OC)c1 ?
bCat KO growth: inactive; PTEN del growth: inactive

What do the screens show for `CCC(=O)N1CCc2cc(S(=O)(=O)NC(C(=O)NC3CCCc4ccccc43)C(C)C)ccc21` (stereo not drawn)?
bCat KO growth: inactive; PTEN del growth: inactive

How did Cc1ccc(N2CCN(CCc3nc4cc(NC(=O)c5ccco5)ccc4n3C)CC2)cc1 do in these assays?
HUVEC prolif 384: inactive; bCat KO growth: inactive; PTEN del growth: inactive; Lung fibro prol: inactive; H69AR inhibit: 6.6

What do the screens show for `CC(=O)c1ccc(NC(=O)c2ccc(S(=O)(=O)N3CCCC3)cc2)cc1`?
HUVEC prolif 384: inactive; bCat KO growth: inactive; PTEN del growth: inactive; Lung fibro prol: inactive; H69AR inhibit: inactive

Results for COc1cc(N=c2ssnc2Cl)c(OC)cc1Cl ?
HUVEC prolif 384: inactive; bCat KO growth: inactive; PTEN del growth: inactive; Lung fibro prol: 44; H69AR inhibit: 1.1

How did COc1ccccc1[C@@H]1C(c2cccc(C)c2)=NN(c2ccccc2)[C@H]1C(=O)N1CCOC1=O do in these assays?
bCat KO growth: inactive; PTEN del growth: inactive

How did O=c1[nH]c(/C(Cl)=C/c2cccc(C(F)(F)F)c2)nc2cc(Cl)ccc12 do in these assays?
bCat KO growth: inactive; PTEN del growth: inactive

Results for CC[n+]1c(/C=C/c2ccc(N(C)C)cc2)ccc2ccccc21 ?
bCat KO growth: 3.4; PTEN del growth: 2.1

How did CCn1c(SCC(=O)OCC(=O)N2c3ccccc3NC(=O)C2(C)C)nnc1-c1ccco1 do in these assays?
HUVEC prolif 384: inactive; bCat KO growth: inactive; PTEN del growth: inactive; Lung fibro prol: inactive; H69AR inhibit: inactive

Results for CCc1ccc2[nH]c(=O)c(CN(Cc3ccccc3OC)Cc3nnnn3Cc3ccco3)cc2c1 ?
HUVEC prolif 384: inactive; bCat KO growth: inactive; PTEN del growth: inactive; Lung fibro prol: inactive; H69AR inhibit: 12

Assay outcomes deposited in PubChem BioAssay by SRMLSC.
